ANO1 block: TMEM16A chloride channel inhibitors, primary screen, cell-based, HTS | AID 588511, 2011 | HEK293 TMEM16A/YFP iodide influx fluorescence, ionomycin | actives 1.2% (n = 310,000) | Anoctamin-1 (Mus musculus), Q8BHY3 | normalized B-score (activity score, 25-100; higher = stronger inhibition) at 10 µM;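 active means ratio plate-corrected score three or more library SD toward inhibition, starting fluorescence score within five deviations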;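 further: score derived from kinetic fluorescence span divided by baseline fluorescence per well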
ANO1 activ: TMEM16A chloride channel activators or potentiators, primary screen, cell-based, HTS. actives 0.3% (n = 340,000). B-score at 10 µM. Anoctamin-1 (Mus musculus), Q8BHY3. HEK293 TMEM16A/YFP-H148Q/I152L, iodide quench fluorescence; hits give low values;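 active means fluorescence-ratio B-score plate-corrected deviation score at least 3 library SD below zero, with starting fluorescence score within 5 deviations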;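 further: channel opened by trigger with iodide after compound preincubation; score built on the fluorescence ratio of max minus min over baseline; more negative score means more quench and so TMEM16A activation or potentiation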
Beta cell apopt: inhibitors of cytokine-induced beta cell apoptosis, primary screen, luminescence | INS-1E cytokine-induced death, ATP luminescence, 48 h; percent of positive-control rescue, neutral wells zero | protection from apoptosis, % (no concentration beside the values) | actives 0.8% (n = 300,000) | AID 435005, 2010;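 active means Every replicate reaches about 75%, or at least half do and their mean reaches it too, limit read from the data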;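 further: 0% = cytokine-treated negative control wells and 100% = positive control rescue; higher means more ATP so stronger rescue from cytokine killing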
CSC inhib: cancer stem cell viability inhibitors, primary screen, luminescence; inhibition, % at 7.5 µM; AID 2717, 2010; cancer stem cell-like cells viability; actives 1.1% (n = 300,000); in the data active means inhibition above about 75%; tested in HMLE shEcad cells
MC4R ag barr: MC4R agonists recruiting beta-arrestin, primary screen, cell-based, luminescence, agonist arm of biased-ligand search. Melanocortin receptor 4 (Homo sapiens), P32245. U2OS MC4R beta-arrestin complementation; percent of melanotan II response, DMSO zero. AID 540308, 2011. activation, % at 8.9 µM. actives 0.98% (n = 360,000);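 active means activation above a per-plate cutoff, the mean activation of sample wells on that plate plus 3 SD, cut at about 8% in these data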
Target sequence (P32245 whole entry, looked up): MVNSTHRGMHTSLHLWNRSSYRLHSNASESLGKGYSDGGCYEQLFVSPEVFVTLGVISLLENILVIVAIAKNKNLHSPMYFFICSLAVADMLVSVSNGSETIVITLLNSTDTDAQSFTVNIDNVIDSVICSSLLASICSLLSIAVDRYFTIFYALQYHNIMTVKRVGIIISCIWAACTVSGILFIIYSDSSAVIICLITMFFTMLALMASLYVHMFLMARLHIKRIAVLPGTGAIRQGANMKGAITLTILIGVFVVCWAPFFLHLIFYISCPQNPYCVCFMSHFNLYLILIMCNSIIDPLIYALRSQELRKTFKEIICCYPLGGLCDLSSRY
MC4R antag cAMP: MC4R antagonists of cAMP signaling, primary screen, cell-based, TR-FRET, antagonist arm of biased-ligand search; MC4R-expressing cells, MTII-stimulated cAMP, LANCE TR-FRET; Melanocortin receptor 4 (Homo sapiens), P32245; AID 540295, 2011; inhibition, % at 6.5 µM; actives 0.48% (n = 360,000);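 active means inhibition above its plate's cutoff, the mean of tested wells on that plate plus 3 SD, cut at about 29% in these data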;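 further: 0% = Melanotan II alone and 100% = Melanotan II plus saturating MCL0020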
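System: U2OS cells stably expressing human melanocortin 4 receptor (MC4R). Reagent: Melanotan II challenge after compound preincubation. Doses: 6.5 µM. Times: 30-min compound, 1-h challenge, 1-h detection, room temperature. Measured by: TR-FRET with Eu-cAMP and labeled anti-cAMP, 671 nm. Replicates: singlicate.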
U2OS cAMP counter: nonselective cAMP signaling inhibitors, parental cells, counter-screen for MC4R biased antagonist project, cell-based, TR-FRET, U2OS, forskolin, triplicate; shares compounds with MC4R antag cAMP; inhibition, % at 6.5 µM; AID 602193, 2012; actives 26% (n = 1,600); LANCE TR-FRET;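 active means mean inhibition over triplicates above the low-control well mean plus 3 SD, set per campaign, cut at about 13% in these data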;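 further: signal is single emission at 671 nm which falls as cellular cAMP rises; 0% = forskolin-stimulated wells and 100% = buffer without forskolin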
MC4R antag conf: MC4R cAMP antagonists, retest, confirmation, cell-based, TR-FRET | inhibition, % at 6.5 µM | shares compounds with MC4R antag cAMP | actives 27% (n = 1,600) | MC4R-expressing cells, MTII-stimulated cAMP; in the data active means inhibition above about 29%;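 further: 0% = agonist stimulated wells alone and 100% = agonist stimulated wells plus saturating reference antagonist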
* marks the source's active call; other numbers are inactive results; i = inactive; x = no result shown. This is a sample that favours compounds with a hit; in the whole collection about 3.8% have one here.

SMILES	ANO1 block	ANO1 activ	Beta cell apopt	CSC inhib	MC4R ag barr	MC4R antag cAMP	U2OS cAMP counter	MC4R antag conf
O=C(OCc1c(F)cccc1Cl)c1cnc(Cl)c(Cl)c1	i	i	1	-3	-1	34*	17*	43*
Cc1ccc(C2CC(=O)c3cnc(N4CCN(c5ccccc5)CC4)nc3C2)cc1 (stereo unspecified)	i	i	-5	11	-2	3	x	x
CCN=C1SC(CC(N)=O)C(=O)N1CC (stereo unspecified)	i	i	x	-4	2	32*	4	4
Cc1ccc(S(=O)(=O)C=CS(=O)(=O)c2ccc(C)cc2)cc1	x	x	x	x	-5	42*	9	-4
Cc1ccccc1CS(=O)(=O)c1ncc(Cl)c(C(=O)Nc2ccc(F)cc2)n1	i	i	15	98*	-3	42*	29*	26
O=C1c2ccccc2C(=O)N1SC1CCCCC1	i	i	7	4	3	29*	8	25
CCCCNc1c(-c2ccc(OC)c(SC(C)CC)c2)nc2ccc(C)cn12 (stereo unspecified)	x	i	120*	100*	1	36*	22*	48*
Cc1cccc(-n2c(O)c(C=Nc3cc(O)ccc3C)c3ccccc3c2=O)n1	i	i	37	-10	1	31*	2	0
CC(C)(C)c1ccc(OCCSc2nc3ccccc3n2CC(=O)O)cc1	i	i	-8	2	-1	34*	-2	-4
O=C(NCCCn1ccnc1)c1ccc(-c2cccc(C(F)(F)F)c2)o1	x	i	1	10	1	1	x	x
CCCc1nc(SCC(=O)Nc2nc3c(s2)CCCC3)c2ccccc2n1	i	i	-9	65	2	36*	11	27
C=CC[C@@H](CC(=O)N[C@H](CO)Cc1ccccc1)C(=O)N[C@@H](COC(=O)[C@@H](CC=C)CC(=O)OC(C)(C)C)Cc1c[nH]c2ccccc12	x	i	5	-18	5	12	x	x
COc1ccc(S(=O)(=O)N2CCN(C(=O)Cc3ccsc3)CC2)cc1	x	i	x	x	-1	13	x	x
Cc1cc(Cl)ccc1OCC(=O)NC(=S)Nc1ccccc1N1CCOCC1	i	i	2	-5	3	5	x	x
COc1ccc(CCC2(C)NC(=O)N(C(C)C(=O)N3c4ccccc4CC3C)C2=O)cc1 (stereo unspecified)	x	i	-2	1	0	13	x	x
CCN(CC)S(=O)(=O)c1ccc(OC)c(NC(=O)COc2ccc3c(C)cc(=O)oc3c2)c1	i	i	-1	-7	-1	114*	96*	168*
CC(NC(=O)Cn1ncc(Cl)c(Cl)c1=O)C12CC3CC(CC(C3)C1)C2 (stereo unspecified)	100*	i	-1	116*	-2	81*	32*	46*
CC(C)(C)CC(C)(C)c1ccc(O)c(Cc2ccc(Cl)cc2Cl)c1	x	i	x	x	2	44*	0	16
COC(=O)Cn1c(CN2CCN(c3ccc(F)cc3)CC2)nc2c1c(=O)n(C)c(=O)n2C	i	i	-6	x	1	29*	4	11
FC(F)(F)c1cnc(Oc2cccc3ccccc23)c(Cl)c1	i	i	2	-2	2	29*	-2	-6
COc1ccc(-c2cc(-c3nc4ccccn4c3NCc3ccccc3)ccc2OC)cc1	x	i	125*	98*	3	37*	9	34*
COc1ccc(-c2c(C)[nH]n3c(=O)c(Cc4ccccc4)c(C)nc23)cc1OC	i	i	11	13	-3	31*	2	7
CCN(CC)C(=O)C1=C(C)N(Cc2ccc(C(C)(C)C)cc2)C(=O)C(CC(=O)NCCCCc2ccccc2)C1 (stereo unspecified)	x	x	x	x	2	12	x	x
Cc1ccc(NC(=O)COC(=O)c2ccco2)cc1S(=O)(=O)N1CCOCC1	x	i	1	13	3	1	x	x
C=CCN(C(=O)CNS(=O)(=O)c1ccccc1)C(C(=O)NCCOC)c1cccnc1 (stereo unspecified)	i	i	-16	-2	1	29*	-1	-6
SMILES	ANO1 block	ANO1 activ	Beta cell apopt	CSC inhib	MC4R ag barr	MC4R antag cAMP	U2OS cAMP counter	MC4R antag conf
N#Cc1ccccc1NC(=O)CSc1nnc(-c2ccncc2)o1	i	i	-6	6	2	30*	-6	1
O=C(Nc1cccc(C(F)(F)F)c1)c1ccc(-c2ccc(F)c(F)c2)c2ccoc12	x	x	x	x	-1	-4	x	x
N#Cc1ccc(S(=O)(=O)NCC(=O)OCC(=O)N2CCCC2=O)cc1	i	i	-7	-10	-5	34*	19*	14
COCCn1c(C)cc(C(=O)CSc2nc(C)c(C)c(C)n2)c1C	i	i	7	-3	-3	2	x	x
CC(=O)c1sc(-c2ccccc2)cc1NS(=O)(=O)c1ccccc1	i	i	3	-18	-1	21	x	x
C(=C\c1ccccc1)/C=N/N1CCN(c2ccccn2)CC1	i	i	0	-3	-2	2	x	x
CCN(C[C@H]1N[C@@](C)(C(=O)OC)[C@H]2C(=O)N(C)C(=O)[C@@H]12)C(=O)COc1ccccc1	x	x	1	3	-2	8	x	x
CN(C)S(=O)(=O)c1cccc(NC(=O)c2ccccc2OCc2ccc(F)cc2)c1	i	i	7	x	3	4	x	x
O=C(Nc1ccccc1Cl)c1ccc(C(=O)Nc2ccccc2Cl)cc1	x	i	x	x	-2	5	x	x
COc1cc2ccccc2cc1C(=O)N(CCN(C)C)c1nc2ccc(Br)cc2s1	i	i	-3	47	1	-3	x	x
CC(C)(C)c1cc(NCc2ccccn2)n2ncc(-c3ccc(Cl)cc3)c2n1	i	i	7	56	1	13	x	x

Bioassay records from PubChem.
